Calls of active or inactive are those of the source. The rule behind the calls is not given here.
Experiments:
[1] = Inhibition of luciferase refolding in rabbit reticulocyte lysate preincubated for 30 mins measured after 1 hr by liquid scintillation counting
[2] = Inhibition of human HSP70/DnaJ-mediated luciferase refolding after 10 mins by liquid scintillation counting
In short: (§1)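 Luciferase (0.5 mg/mL) denatured in 6 M guanidine HCl in buffer A (25 mM Hepes pH 7.4, 50 mM potassium acetate, 5 mM DTT), 60 min at RT, then diluted 1:20. Refolding mixture: 0.5 µM Hsp70, 60 nM DnaJ, 125 ng denatured luciferase with compound in buffer containing 0.1 mM ATP, creatine phosphate and creatine phosphokinase. Incubated 1 h; DnaJ, luciferase or ATP varied in mechanism runs. Aliquots read by luciferin luminescence after 10 min. IC50 is the geometric mean of ≥3 determinations.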

A 172 = test: Induction of Hsp70 in human A172 cells at 10 uM after overnight incubation by solid state immuno assay relative to 17-AAG; format: functional
In short: (§2)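 HeLa or A172 cells treated overnight with compound; Hsp70 levels measured by solid-state immunoassay, with stimulation expressed relative to 1 µM 17-AAG as positive control.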

HeLa = test: Induction of Hsp70 in human HeLa cells at 10 uM after overnight incubation by solid state immuno assay relative to 17-AAG; format: functional
In short: as §2

[3] = Effect on luciferase activity up to 300 uM
Homo sapiens [4] = species on record: Homo sapiens; test: Binding affinity to human Hsp70 assessed as rightward shift in melting temperature at 3.2 to 32 uM by thermal denaturation assay
[5] = Binding affinity to DnaJ assessed as rightward shift in melting temperature at 3.2 to 32 uM by thermal denaturation assay
Homo sapiens [6] = species on record: Homo sapiens; test: Binding affinity to human Hsp70 assessed as rightward shift in melting temperature by thermal denaturation assay
[7] = Binding affinity to DnaJ assessed as rightward shift in melting temperature at 10 to 30 uM by thermal denaturation assay
Homo sapiens [8] = species on record: Homo sapiens; test: Inhibition of human Hsp70-mediated ATPase activity at 10 uM
Homo sapiens [9] = species on record: Homo sapiens; test: Inhibition of human HSP70/DnaJ-mediated luciferase refolding after 10 mins by liquid scintillation counting in presence of 0.1 to 10 µg/mL of denatured luciferase
In short: as §1

[10] = Binding affinity to DnaJ assessed as rightward shift in melting temperature by thermal denaturation assay
Homo sapiens [11] = species on record: Homo sapiens; test: Inhibition of DnaJ-mediated stimulation of human Hsp70 ATPase activity at 10 uM; conditions: 0.1 to 3.2 uM, in the assay text read “at 0.1 to 3.2 uM” for “at 10 uM”
In short: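 Hsp70 (300 nM) incubated with 3.2 µM ATP and DnaJ (0.1–320 nM) at 37 °C for 5–40 min in pH 7.4 HEPES buffer with KCl, EGTA and MgCl2. Reactions stopped with EDTA stop buffer containing ADP tracer and antibody. ADP detected by Transcreener fluorescence (ex 580, em 620 nm).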

Homo sapiens [12] = species on record: Homo sapiens; test: Inhibition of human HSP70/DnaJ-mediated luciferase refolding after 10 mins by liquid scintillation counting in presence of up to 10 mM of ATP
In short: as §1

Structure (SMILES)	IC50 [1] [µM]	IC50 [2] [µM]	Activity (A 172) [%]	Activity (HeLa) [%]	Activity [3]	further results
Clc1ccccc1C1Oc2ccccc2-c2cc(-c3ccco3)nn21 (centres undefined)	8.8	> 100	<10	<10	inactive	
COC(=O)c1cccc(NC(=O)COc2ccc(Cl)cc2Cl)c1		> 32				Activity (Homo sapiens [4]): inactive; Activity [5]: inactive
CCCCCOC(=O)C1=C(C)NC2(O)c3ccccc3C(=O)C12O (centres undefined)	4.3	> 30	<10	<10	inactive	
CCCCOC(=O)c1cccc(NC(=O)COc2ccc(Cl)cc2Cl)c1		0.13				Activity (Homo sapiens [6]): inactive; Tm(app) [7]: 2 °C; inhibition (Homo sapiens [8]): inactive; inhibition (Homo sapiens [9]): inactive; Activity [10]: Dose-dependent effect; inhibition (Homo sapiens [11]): Active; inhibition (Homo sapiens [12]): Active
CCCOC(=O)c1cccc(NC(=O)COc2ccccc2Cl)c1		0.6				
COC(=O)c1cccc(NC(=O)COc2cc(Cl)ccc2Cl)c1		0.95				
CCOC(=O)c1cccc(NC(=O)COc2ccc(Cl)cc2)c1		> 32				
CCOC(=O)c1cccc(NC(=O)COc2ccccc2Cl)c1	0.81	0.62	<10	<10	inactive	
c1ccc(Nc2nc(-c3cccs3)cs2)cc1	1.1	22	<10	<10	inactive	
Clc1ccc(Nc2nc(-c3cccs3)cs2)cc1	4	> 100	<10	<10	inactive	

From ChEMBL document CHEMBL2169884, “Novel inhibitors of heat shock protein Hsp70-mediated luciferase refolding that bind to DnaJ” (Bioorg Med Chem, 2012)
